# RBBP9 inh – inhibitors of human serine hydrolase RBBP9. O75884. recombinant RBBP9, FP-Rh probe fluorescence polarization. inhibition, % at 7.94 µM. actives 0.2% (n = 220,000). AID 1515;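 active = inhibition above the campaign mean of all tested compounds plus 3 SD, cut at about 14% in these data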;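 also: plate controls were DMSO wells with RBBP9 for no effect and wells lacking RBBP9 protein for full effect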
#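 Test system – recombinant human RBBP9 · Input – RBBP9 2.5 µM in dispensing solution, pre-mixing · Medium – Tris buffer pH 8.0, NaCl, Pluronic · Schedule – preincubation 30 min plus labeling 45 min at 25 °C · Measured by – fluorescence polarization · Measure – % inhibition · Controls – DMSO and no-protein wells · Replicates – one well per compound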
# EP2 modulator – modulators of human EP2 prostaglandin E2 receptor; actives 0.83% (n = 260,000); P43116; induction, % at 25 µM; EP2-expressing cells, cAMP HTRF FRET, PGE2 co-stimulation;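 active = compounds whose cAMP rise, as percent of the full-agonist control response, exceeds 60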;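 also: rat C6 glioma line stably carrying human EP2 under a CMV promoter; the protocol text gives 20 µM as final concentration; 100% = response of wells given 1 µM PGE2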
# PGE2 EP2 inh – blocks the human prostaglandin E2 receptor EP2 | C6 glioma cells expressing human EP2, cAMP TR-FRET; cells stimulated with saturating PGE2 | P43116 | inhibition, % at 25 µM | AID 1422 | actives 0.52% (n = 260,000);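 active = percent inhibition above 40 after rounding to a whole number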;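 also: rat C6 glioma host cells with rolipram phosphodiesterase inhibitor present; the protocol text gives 20 µM as final concentration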
# ABCB1 block – blocks JC-1 efflux by human ABCB1 transporter. P08183. actives 0.067% (n = 190,000). AID 1326. CCRF-Adr cells, flow cytometry. inhibition, % at 6.6 µM; in the data active = inhibition above about 40%;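 also: 0% = vehicle and 100% = reference inhibitor; higher value means more JC-1 retained so stronger ABCB1 efflux block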
# Target sequence (P08183 whole entry, looked up): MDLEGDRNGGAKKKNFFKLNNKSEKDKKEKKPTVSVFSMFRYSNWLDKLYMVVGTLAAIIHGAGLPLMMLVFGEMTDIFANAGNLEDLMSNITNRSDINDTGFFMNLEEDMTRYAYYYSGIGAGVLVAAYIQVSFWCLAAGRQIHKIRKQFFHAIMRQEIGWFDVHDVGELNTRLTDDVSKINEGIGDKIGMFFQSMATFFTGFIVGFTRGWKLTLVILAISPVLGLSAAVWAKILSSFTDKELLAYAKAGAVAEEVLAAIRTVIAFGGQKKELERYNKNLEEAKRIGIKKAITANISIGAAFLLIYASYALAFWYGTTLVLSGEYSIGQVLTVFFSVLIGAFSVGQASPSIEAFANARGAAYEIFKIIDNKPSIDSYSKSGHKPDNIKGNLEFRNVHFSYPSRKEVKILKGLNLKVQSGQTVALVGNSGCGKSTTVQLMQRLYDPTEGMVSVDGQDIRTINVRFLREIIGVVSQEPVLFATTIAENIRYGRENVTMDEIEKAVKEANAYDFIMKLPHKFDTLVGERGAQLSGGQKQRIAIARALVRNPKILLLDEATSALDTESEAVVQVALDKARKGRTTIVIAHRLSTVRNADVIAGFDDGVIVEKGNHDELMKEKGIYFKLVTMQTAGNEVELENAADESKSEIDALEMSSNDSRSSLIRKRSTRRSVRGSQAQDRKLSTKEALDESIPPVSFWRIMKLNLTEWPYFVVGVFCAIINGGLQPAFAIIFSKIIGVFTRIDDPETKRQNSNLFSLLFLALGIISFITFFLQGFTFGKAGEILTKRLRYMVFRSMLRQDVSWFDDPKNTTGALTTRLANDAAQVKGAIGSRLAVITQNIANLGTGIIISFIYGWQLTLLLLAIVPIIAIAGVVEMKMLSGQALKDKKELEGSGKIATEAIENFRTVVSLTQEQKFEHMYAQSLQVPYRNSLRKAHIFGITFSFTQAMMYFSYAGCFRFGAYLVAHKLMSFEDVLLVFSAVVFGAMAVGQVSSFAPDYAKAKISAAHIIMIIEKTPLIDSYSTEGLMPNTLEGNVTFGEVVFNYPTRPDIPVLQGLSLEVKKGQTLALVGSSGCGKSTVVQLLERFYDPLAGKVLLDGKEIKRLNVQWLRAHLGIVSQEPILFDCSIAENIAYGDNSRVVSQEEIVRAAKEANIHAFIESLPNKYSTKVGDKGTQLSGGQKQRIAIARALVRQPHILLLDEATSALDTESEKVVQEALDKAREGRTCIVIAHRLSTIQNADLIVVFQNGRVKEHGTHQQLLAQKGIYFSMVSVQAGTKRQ
# ABCG2 block – blocks JC-1 efflux by human ABCG2 transporter; AID 1325; inhibition, % at 6.6 µM; IgMXP3 cells, flow cytometry; Q9UNQ0; actives 0.1% (n = 190,000);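 active = inhibition above 80%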;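 also: 0% = DMSO and 100% = nicardipine control wells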
#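 Test system: IgMXP3 (ABCG2) plus far-red-tagged CCRF-Adr (ABCB1) cells / Amount: 3 million cells/mL in well / Reagent: JC-1 transporter substrate / Timing: 10 min compound exposure, 25 °C / Signal: flow cytometry, 530 nm JC-1 signal / Read-out: percent efflux inhibition, scaled nicardipine 100% to DMSO 0% / Benchmarks: nicardipine as high control, DMSO as low control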
# RBBP9 confirm – human RBBP9 inhibition, confirmation | actives 36% (n = 410) | shares compounds with RBBP9 inh | inhibition, % at 7.94 µM | recombinant RBBP9, FP-Rh probe fluorescence polarization;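 active = inhibition above the hit cutoff derived for the primary screen, cut at about 15% in these data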;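 also: 0% = RBBP9 with DMSO and 100% = wells lacking RBBP9 protein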
# * marks the source's active call; other numbers are inactive results; x = not tested or not shown. Compounds with a hit are over-represented: about 1.5% of the library has one in this group of screens.
SMILES,RBBP9 inh,EP2 modulator,PGE2 EP2 inh,ABCB1 block,ABCG2 block,RBBP9 confirm
COc1cccc(C(c2nnnn2CC2CCCO2)N2CCN(c3ccccc3F)CC2)c1OC (configuration not stated),x,-2,4,x,x,x
CC1CCCN(CC(=O)N2c3ccccc3Sc3ccccc32)C1 (configuration not stated),0,34,1,0,-1,x
CC1CCCC(C)N1C(=O)COC(=O)C(Cc1ccccc1)NC(=O)c1cccs1 (configuration not stated),16*,15,5,0,2,0
O=C(NCc1ccco1)C1CC(c2cccc([N+](=O)[O-])c2)=NO1 (configuration not stated),17*,8,2,2,16,4
Cc1cc(C)cc(N(C(=O)c2csnn2)C(C(=O)NC(C)(C)C)c2cccs2)c1 (configuration not stated),15*,25,11,1,6,6
CCOC(=O)CSCC(=O)N1N=C(c2cccs2)CC1c1ccc(F)cc1 (configuration not stated),-7,25,5,1,7,x
CC(=O)/C=C/c1ccc(C)o1,-5,16,8,0,-1,x
COc1ccc(-c2cc(OC)c3ccccc3n2)cc1,-7,15,13,0,1,x
CC(C)C(Nc1n[nH]c(=O)[nH]c1=O)C(=O)O (configuration not stated),x,-2,22,x,x,x
Oc1cc(-n2cccn2)c(O)cc1-n1cccn1,63*,-47,114*,x,x,76*
c1ccc(CSc2nnc(-c3ccco3)n2Cc2ccco2)cc1,-10,24,14,1,4,x
CCOc1ccc(-n2c(C)nc3c(cnn3-c3ccc(Cl)cc3)c2=O)cc1,0,30,20,1,7,x
CC(C)c1ccccc1NC(=O)CNCCc1ccc(C(F)(F)F)cc1,17*,31,2,x,x,4
COc1ccc(-c2cc3ccccc3[nH]2)cc1,17*,-30,16,x,x,4
COc1ccc2cc(C)c3nn(CC(=O)NC4CCCCC4)c(=O)n3c2c1,x,-6,x,x,x,x
CN(C)c1ccc(Nc2nc(-c3cccnc3)cs2)cc1,20*,-28,18,-1,-1,22*
COc1cc(-c2ccc(Nc3ccccc3C(=O)O)c(OC)c2)ccc1Nc1ccccc1C(=O)O,24*,-14,10,x,x,46*
CCC(C)(C)NC(=O)/C=C/c1cccs1,18*,-16,5,0,7,6
Cc1ccccc1OCC(=O)Nc1ccc2c(c1)OCCO2,-4,-6,5,x,x,x
COCCN1C(=O)C(=O)/C(=C(\O)c2ccc(C)cc2)C1c1cccnc1 (configuration not stated),x,0,11,x,x,x
Cn1c2c(c3ccccc31)CCSC2=O,-5,6,9,1,24,x
CCNc1ccc2noc3c2c1C(=O)c1ccccc1-3,28*,40,16,1,1,-3
CCOC(=O)c1c(C)oc2c(CC(=O)c3ccccc3)c(Cl)c(O)c(O)c12,16*,33,10,-1,-10,13
Cc1c(NC(=O)c2cc3nc(-c4ccco4)cc(C(F)(F)F)n3n2)c(=O)n(-c2ccccc2)n1C,x,30,17,x,x,x
O=c1c2cc(N3CCOCC3)ccc2[nH]c(=S)n1CCCN1CCCCCC1,-4,4,7,1,5,x
SMILES,RBBP9 inh,EP2 modulator,PGE2 EP2 inh,ABCB1 block,ABCG2 block,RBBP9 confirm
COCCOC(=O)C1=C(C)NC(=O)N(C(C)=O)C1c1ccc(Cl)cc1 (configuration not stated),15*,-31,8,0,-1,8
CCC(NS(=O)(=O)c1ccc(C)cc1)C(=O)Nc1ccc(NC(C)=O)cc1 (configuration not stated),16*,2,14,0,0,7
COc1ccc(-c2cc(C(F)(F)F)nc(SCC(=O)NC3CCCCCC3)n2)cc1OC,x,-61,26,x,x,x
O=C1c2ccccc2-c2onc3ccc(N4CCCC4)c1c23,46*,27,5,2,1,16*
CCOC(=O)c1c(N)nn(C(=O)CC)c1-c1ccccc1,-1,20,6,1,8,x
COc1ccc2[nH]c(=O)c(CN(Cc3cccs3)Cc3nnnn3C(C)(C)C)cc2c1,-5,55,8,2,3,x
COc1ccc(OC)c(NC(=O)c2c(NC(=O)CCC(=O)O)sc3c2CCCCC3)c1,21*,-9,12,0,-3,7
CC1CN(c2cc(-c3ccccc3)c3ccccc3n2)CC(C)O1 (configuration not stated),7,54,10,0,6,x
O=C(O)CN1CCN(Cc2ccccc2Cl)C1=O,16*,x,4,x,x,2
CCOc1nc(SCCOc2ccc(Cl)cc2Cl)nc(N(C)C)n1,-7,49,6,1,2,x
COc1cccc(-n2nnnc2SCC(=O)Nc2ccc(C)cc2C)c1,x,-61,5,x,x,x
O=C(Cc1cccs1)Nc1ccccc1NC(=O)Cc1cccs1,15*,25,8,1,5,12
CC(C)C1/C(=N/O)CC(c2ccccc2)NC1c1ccccc1 (configuration not stated),15*,26,7,x,x,6
Cc1c(O)ccc(/C(Cc2ccc3ccccc3n2)=N\O)c1O,41*,5,7,0,-1,47*
Cc1cc(=O)n2[nH]c(=O)c(N=Nc3ccccc3)c2[nH]1,16*,24,20,0,0,38*
CCNc1c2c3c(cccc3n(C)c1=O)C(=O)c1ccccc1-2,22*,56,2,2,4,37*
COCCNC(=O)C1CCCN(S(=O)(=O)c2ccc(Cl)cc2)C1 (configuration not stated),x,3,15,x,x,x
O=C(NC1CCCCC1)c1c(O)c2ccccc2[nH]c1=O,x,21,8,x,x,x
CN1CCN(C(=O)c2ccc(COc3ccc(C(C)(C)C)cc3)o2)CC1,7,-18,11,1,2,x
CC1(C)OC(C)(C)/C(=C/Nc2ccc(O)cc2)C1=O,20*,-36,1,0,4,9
CCCN1C(=O)S/C(=C/c2ccc(N3CCOCC3)o2)C1=O,14*,-25,0,x,x,2
CCOC(=O)c1c(C)c(C)n(Cc2cccc(OC)c2OC)c1C,-7,52,3,0,2,x
CCOc1ccc(NC(=O)c2ccc3c(c2)OCCO3)cc1,x,-57,10,x,x,x
COc1cc2c3cc1Oc1cc(ccc1O)C[C@@H]1c4c(cc(OC)c(O)c4Oc4ccc(cc4)C[C@@H]3N(C)CC2)CC[N+]1(C)C,x,3,4,x,x,x
Oc1ccc(/C=N/NC(=S)Nc2cccnc2)c(O)c1O,42*,29,9,x,x,52*
Oc1ccc(-c2csc(Nc3ncccn3)n2)cc1O,20*,-37,8,0,0,40*
CC(=O)Nc1cccc(/C(C)=N/NC(=O)c2ccc(NS(=O)(=O)c3cccs3)cc2)c1,19*,19,4,x,x,7
COc1ccc(C2Nc3cccc4cccc(c34)N2)cc1,25*,-5,6,-1,-3,21*
